Rows were chosen to be rich in hits. Some 2.5% of all compounds tested hit in one or more screens of this group.
Arr AP2 block – human beta-arrestin and AP2 interaction inhibition. FITC-arrestin peptide / GST-AP2 beads, flow cytometry; AP2 beta2 appendage carries R879A mutation. AID 504490. 0.31% of 340,000 active. inhibition, % at 10 µM;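 active = inhibition above a set limit, near 3 SD of compounds lacking own fluorescence, cut at about 54% in these data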;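 note: plate controls were DMSO wells for no effect and 5 µM unlabelled arrestin peptide for full effect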
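Test system: GST-tagged AP2 beta2-adaptin appendage (R879A) on 4 µm glutathione beads; also added: fluorescein-tagged arrestin peptide at 50 nM final; timing: 12 min plus 1 h, RT; signal: flow cytometry, FL1 (488/535 nm); read-out: percent drop in bead-associated FITC signal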
ABHD5 PLIN5 PPI – blocks binding of human ABHD5 to perilipin-5; Q00G26+Q8WTS1; Split G. princeps luciferase complementation, luminescence, 4 h; inhibition, % at 4 µM; AID 602281; 0.78% of 360,000 active;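 active = inhibition above the mean inhibition across every tested compound plus 3 SD, cut at about 22% in these data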;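 note: 0% = DMSO only wells and the 100% control is not disclosed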
Rin1 Abl inh – blocks binding of human Rin1 to Abl. P00519+Q13671. TR-FRET Rin1/Abl binding, biochemical. inhibition, % at 7.35 µM. 0.4% of 360,000 active; in the data active = inhibition above about 5%, passing the limit was not always enough
UHRF1 binding – UHRF1 methyl-DNA binding inhibition | UHRF1 binding to methylated oligo, TR-FRET | AID 687016 | 0.75% of 370,000 active | inhibition, % at 4.4 µM | Q96T88; in the data active = inhibition above about 21%;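 note: UHRF1 SRA domain binding a hemimethylated CpG hairpin DNA probe; 0% = median of test compound wells and 100% = reference inhibitor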
MBD2 DNA inh – blocks human MBD2 binding to methylated DNA. TR-FRET, MBD2 binding to methylated oligonucleotide. inhibition, % at 4.4 µM. 0.31% of 370,000 active. AID 686964; in the data active = inhibition above about 13%
Target sequence (Q9UBB5 whole entry, looked up): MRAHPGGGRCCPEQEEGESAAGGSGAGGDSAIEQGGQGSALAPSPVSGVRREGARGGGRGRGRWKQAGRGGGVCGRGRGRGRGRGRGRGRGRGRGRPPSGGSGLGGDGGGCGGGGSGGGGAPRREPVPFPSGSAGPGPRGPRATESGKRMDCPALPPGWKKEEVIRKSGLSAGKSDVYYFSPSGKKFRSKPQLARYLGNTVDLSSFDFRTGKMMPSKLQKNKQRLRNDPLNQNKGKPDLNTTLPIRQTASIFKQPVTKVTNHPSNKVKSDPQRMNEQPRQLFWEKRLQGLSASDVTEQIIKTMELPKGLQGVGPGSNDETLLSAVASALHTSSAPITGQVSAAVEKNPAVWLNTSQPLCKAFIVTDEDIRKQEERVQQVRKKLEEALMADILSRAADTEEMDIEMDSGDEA
B2AR ag – activates human beta-2 adrenergic receptor causing internalization; Am2.2-beta2AR cells, FAP receptor internalization, flow cytometry; P07550; response, % (concentration not given with the values); 0.43% of 340,000 active;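 active = response above a set limit, near 3 SD of response in nonfluorescent compounds, cut at about 42% in these data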
* marks the source's active call; other numbers are inactive results; / = not tested or not shown.

SMILES | Arr AP2 block | ABHD5 PLIN5 PPI | Rin1 Abl inh | UHRF1 binding | MBD2 DNA inh | B2AR ag
CC(COc1ccc(F)cc1)CN1CCC(C(O)(c2ccccc2)c2ccccc2)CC1 (centres undefined) | / | / | / | 0 | -1 | /
CCCc1nc2ccc(Cl)cn2c1Cc1ccc(C)cc1 | / | -8 | 2 | 21* | 11 | /
c1ccc(CN2CCN(c3ncnc4sccc34)CC2)cc1 | / | / | / | 0 | -9 | /
Clc1ccc2nc(CN3CCCCCC3)cn2c1 | 3 | -1 | 0 | 0 | 0 | -6
COC(CNC(=O)[C@H](Cc1ccccc1)NC(C)(C)C(=O)NC1CCCCC1)OC | / | / | / | 4 | 4 | /
Cc1ccc(Cc2c(-c3ccc(Cl)cc3)nc3ccc(Br)cn23)cc1 | / | -11 | -21 | 21* | 8 | /
CC(C)(C)c1ccc(/C=C(\c2nc3ccccc3[nH]2)S(=O)(=O)c2ccccc2)cc1 | -14 | 43* | -2 | / | / | 21
COc1ccc(-c2nc3c(C)cc(Br)cn3c2Cc2cccc(Cl)c2)cc1OC | / | -3 | -83 | 22* | 7 | /
Cc1ccccc1NC(=O)Cc1nc(COC(=O)c2ccc(NC(N)=O)cc2)cs1 | -6 | 4 | -3 | -1 | 2 | 8
CCc1ccc(NC(=O)COC(=O)/C=C/c2ccco2)cc1 | 42 | 9 | 4 | 25* | 4 | 0
COc1ccc(-n2c(C)cc(C=O)c2C)cc1Cl | -7 | 1 | 0 | 0 | -1 | -4
CCOC(=O)C1CCN(C(=O)Nc2ccc3nc(-c4ccco4)c(-c4ccco4)nc3c2)CC1 | 42 | 31* | 5 | / | / | 20
CN1N=C(c2ccc(Cl)cc2)CC(c2ccc(Cl)cc2)C1=O (centres undefined) | 22 | -9 | 1 | 22* | 7 | -6
COc1cccc(OCC(O)CN2C(C)CCCC2C)c1 (centres undefined) | 0 | 7 | 0 | 1 | 2 | 8
c1ccc(CN2CCC(N3CCC(N4CCCCCC4)CC3)CC2)cc1 | 3 | 7 | 1 | / | / | -8
COc1ccc(C2(CNC(=O)/C=C/c3ccco3)CCCC2)cc1OC | -8 | 35* | 4 | -2 | 1 | -3
CCC(=O)NC(c1ccccc1OC)c1ccc2cccnc2c1O (centres undefined) | 0 | 3 | 14* | / | / | 2
CCCCCCCC(=O)Nc1ccc(C(=O)N/N=C/c2cccc([N+](=O)[O-])c2)cc1 | 7 | 3 | -2 | -3 | -2 | -5
CC1=C(C(=O)N(C)C)CC(CC(=O)NCCc2ccccn2)C(=O)N1CCCN1CCCC1=O (centres undefined) | / | 0 | -2 | 25* | 3 | /
COc1ccc(-c2nc3c(Cl)cc(C(F)(F)F)cn3c2Cc2cccc(F)c2)cc1OC | / | -1 | -1 | 25* | 3 | /
COc1ccc(CN2C/C(=C/c3ccc(C)cc3)N3C(=O)C[C@@H](c4ccccc4)N=C23)c(OC)c1 | / | / | / | -6 | 5 | /
Cc1ccnc(SCc2cc(=O)c(OC(=O)c3ccc([N+](=O)[O-])cc3)co2)n1 | / | / | / | 1 | -1 | /
CCOc1cc(C(=O)Nc2ccc3c(c2)OCO3)ccc1OC(F)F | -1 | -4 | -2 | 23* | 9 | 3
Clc1cccc(CNc2nc(-c3cccnc3)nc3ccccc23)c1 | 17 | 4 | 4 | -1 | -2 | -13
O=c1oc2c(CN3CCN(CCO)CC3)c(O)ccc2cc1-c1ccccn1 | -3 | -1 | -2 | -2 | -2 | 43*
SMILES | Arr AP2 block | ABHD5 PLIN5 PPI | Rin1 Abl inh | UHRF1 binding | MBD2 DNA inh | B2AR ag
COc1ccc(-c2nn(-c3ccccc3)cc2/C=C/C(=O)N2CCN(c3ccccn3)CC2)cc1 | 23 | 1 | 0 | -2 | 1 | 55*
CCOc1ccc(/C=C/c2[nH]c(=O)[nH]c(=O)c2[N+](=O)[O-])cc1 | -4 | 3 | 2 | 20 | -1 | -14
O=C(Cc1ccc(NC2=NC3CS(=O)(=O)CC3S2)cc1)NCc1ccccc1 (centres undefined) | -10 | -1 | -1 | 0 | 0 | 3
CCC(=O)N(CCC(c1ccco1)C(C)C)Cc1ccccc1 (centres undefined) | 2 | -4 | -1 | -1 | -1 | -1
CCN(c1ccccc1)S(=O)(=O)c1cccc(C(=O)NCC(c2ccc(F)cc2)N2CCOCC2)c1 (centres undefined) | 2 | -5 | 3 | 43* | -1 | 0
CCCS(=O)(=O)N1CCN(S(=O)(=O)c2ccccc2[N+](=O)[O-])CC1 | / | / | / | 3 | -2 | /
COc1cccc(NC(=S)NC(=O)/C=C/c2ccco2)c1 | 3 | 8 | 1 | 0 | -2 | 7

Source: PubChem BioAssay
